# Active and inactive are the calls of the source. The rule behind the calls is not given here.
# Experiments:
# [1] = test system: Semliki Forest virus; experiment: Effective dose administered intraperitoneally againist Forest virus infected mice; assay type: functional, organism-based
# Procedure, shortened: (§1)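 Drug was suspended in 0.9% NaCl or in a carboxymethylcellulose/polysorbate 80/benzyl alcohol/NaCl vehicle. Deaths were recorded daily for 6 days, with 24 mice per group. The ED50 is the minimal dose protecting 50% of mice, calculated by probit analysis.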
# [2] = test system: Semliki Forest virus; experiment: Effective dose administered perorally against Forest virus infected mice; assay type: functional, organism-based; procedure, shortened: as §1
# [3] = test system: Semliki Forest virus; experiment: Effective dose administered subcutaneously against Forest virus infected mice; assay type: functional, organism-based; procedure, shortened: as §1
# [4] = test system: Human alphaherpesvirus 1; experiment: Intraperitoneal administration against herpes simplex virus type-1 (HSV-1) infected mice; assay type: functional
# Procedure, shortened: (§2)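 ICR or CD-1 mice got drug ip in saline as the total daily dose (mg/kg/day). It was split into doses at -40, -28, -20, -3 and +3 h relative to ip inoculation with 5.6×10^4 pfu HSV-1. Mice were followed for 22 days, 15/group. Protection index = (control mortality − treated mortality)/control mortality; >0.25 counted active. Only the lowest protective dose is recorded.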
# [5] = test system: Semliki Forest virus; experiment: Antiviral activity against Forest virus (SFV); assay type: functional
# Procedure, shortened: (§3)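 ICR or CD-1 mice of both sexes got one drug dose by the route in the line (ip, po or sc). The drug was a suspension in 0.9% NaCl or in a CMC/polysorbate 80/benzyl alcohol/NaCl vehicle. […] Deaths were recorded daily for 6 days, 24 mice/group. ED50 is the minimal dose protecting 50% of mice, by probit analysis.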
# [6] = test system: Mus musculus; experiment: Evaluation for serum interferon response from a single 800 mg/kg intraperitoneal administration in vesicular stomatitis virus on […] cells; Range 10-50 units/mL; assay type: functional
# Procedure, shortened: (§4)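 Mice got a single ip 800 mg/kg dose. Blood was drawn 3, 6, 8 and 12 h later from five mice per group and pooled. Interferon titer was measured by plaque reduction with vesicular stomatitis virus on L929 cells. Titer is the reciprocal serum dilution cutting plaques by 50% versus untreated cultures. Peak response within 24 h was banded: ≥2000, ~500-1000, ~50-500, ~10-50 U/mL.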
# [7] = test system: Mus musculus; experiment: The compound was evaluated for the serum interferon response from a single 800 mg/kg intraperitoneal administration in vesicular stomatitis virus on […] cells; Range 500-1000 units/mL; assay type: functional; procedure, shortened: as §4
# [8] = test system: Semliki Forest virus; experiment: Effective dose administered perorally againist Forest virus infected mice; assay type: functional; conditions: po; procedure, shortened: as §3
# [9] = test system: Semliki Forest virus; experiment: Effective dose administered subcutaneously againist Forest virus infected mice; assay type: functional; conditions: sc; procedure, shortened: as §3
# [10] = test system: Mus musculus; experiment: Protection index after intraperitoneal administration (50 mg/kg/day) against herpes simplex virus type-1 (HSV-1) infected mice [protection index=(control mortality-treated mortality)/control mortality]; assay type: functional; procedure, shortened: as §2
# [11] = test system: Vesicular stomatitis virus; experiment: Evaluation for serum interferon response from a single 800 mg/kg intraperitoneal administration in vesicular stomatitis virus on […] cells.; assay type: functional; procedure, shortened: as §4
# [12] = test system: Mus musculus; experiment: The compound was evaluated for the serum interferon response from a single 800 mg/kg intraperitoneal administration in vesicular stomatitis virus on […] cells; range 50-500; assay type: functional; procedure, shortened: as §4
# [13] = test system: Mus musculus; experiment: Protection index after intraperitoneal administration (25 mg/kg/day) against herpes simplex virus type-1 (HSV-1) infected mice [protection index=(control mortality-treated mortality)/control mortality]; assay type: functional; procedure, shortened: as §2
# [14] = test system: Mus musculus; experiment: The compound was evaluated for the serum interferon response from a single 800 mg/kg intraperitoneal administration in vesicular stomatitis virus on […] cells; range 500-1000 units/mL; assay type: functional; procedure, shortened: as §4
Structure (SMILES),ED50 [2],ED50 [3],Protection index [4],ED50 [5],ED50 [8],ED50 [9],also measured
Nc1nc(O)c(Br)c(-c2ccc3ccccc3n2)n1,inactive,inactive,0.14,–,–,–,ED50 [1]: inactive
Nc1nc(O)c(Cl)c(-c2ccc(O)cc2)n1,inactive,inactive,–,> 400 mg/kg,–,–,–
Cc1ccc(-c2nc(N)nc(O)c2Br)cc1,–,–,–,200 mg/kg,–,–,IFN [6]: 10 units/mL
Nc1nc(O)c(Br)c(-c2ccc(F)cc2)n1,–,–,0.46,160 mg/kg,> 400 mg/kg,> 400 mg/kg,IFN [7]: 500 units/mL
Nc1nc(O)c(I)c(-c2ccc(-c3ccccc3)cc2)n1,inactive,inactive,–,–,–,–,ED50 [1]: inactive
Nc1nc(O)c(I)c(-c2cccc3ccccc23)n1,–,–,0.18,70 mg/kg,> 400 mg/kg,> 400 mg/kg,IFN [6]: 10 units/mL
Nc1nc(O)c(Br)c(-c2ccc(-c3ccccc3)cc2)n1,inactive,inactive,–,–,–,–,ED50 [1]: inactive
COc1cccc(-c2nc(N)nc(O)c2I)c1,–,–,–,40 mg/kg,> 400 mg/kg,> 400 mg/kg,IFN [6]: 10 units/mL; Protection index [10]: 0.54
Nc1nc(O)c(Br)c(-c2ccccc2F)n1,–,–,–,25 mg/kg,> 400 mg/kg,200 mg/kg,IFN [11]: 50 units/mL; Protection index [10]: 0.69
COc1cccc(-c2nc(N)nc(O)c2Br)c1,–,–,–,10 mg/kg,> 400 mg/kg,55 mg/kg,IFN [11]: 50 units/mL; Protection index [10]: 0.62
CCCOc1cccc(-c2nc(N)nc(O)c2Br)c1,–,–,0.4,100 mg/kg,> 400 mg/kg,> 400 mg/kg,IFN [6]: 10 units/mL
COc1cccc(-c2nc(N)nc(O)c2Cl)c1,–,–,–,15 mg/kg,> 400 mg/kg,205 mg/kg,IFN [11]: 50 units/mL; Protection index [10]: 0.92
Nc1nc(O)c(I)c(-c2cccc(Br)c2)n1,–,–,–,65 mg/kg,> 400 mg/kg,90 mg/kg,IFN [12]: 500 mL
Nc1nc(O)c(I)c(-c2ccc3ccccc3n2)n1,inactive,inactive,–,–,–,–,ED50 [1]: inactive
Nc1nc(O)c(Br)c(-c2ccc(O)cc2)n1,inactive,inactive,–,> 400 mg/kg,–,–,–
CN(C)c1ccc(-c2nc(N)nc(O)c2Br)cc1,inactive,inactive,0.13,–,–,–,ED50 [1]: inactive
Nc1nc(O)c(I)c(-c2ccoc2)n1,inactive,inactive,–,> 400 mg/kg,–,–,–
Nc1nc(O)c(I)c(-c2cccc(F)c2)n1,–,–,–,10 mg/kg,> 400 mg/kg,80 mg/kg,IFN [7]: 500 units/mL; Protection index [13]: 0.25
Nc1nc(O)c(Cl)c(-c2cccc(F)c2)n1,–,–,–,30 mg/kg,> 400 mg/kg,100 mg/kg,IFN [11]: >=2000 ml; Protection index [13]: 0.61
Nc1nc(O)c(Cl)c(-c2cnccn2)n1,–,–,0.07,110 mg/kg,395 mg/kg,> 400 mg/kg,IFN [14]: 500 units/mL
Nc1nc(O)c(Cl)c(-c2ccc3ccccc3n2)n1,inactive,inactive,0.07,–,–,–,ED50 [1]: inactive
Nc1nc(O)c(I)c(-c2ccco2)n1,–,–,0.28,135 mg/kg,> 400 mg/kg,> 400 mg/kg,IFN [6]: 10 units/mL
Nc1nc(O)c(Br)c(-c2cc(Cl)cc(Cl)c2)n1,–,–,–,245 mg/kg,> 400 mg/kg,> 400 mg/kg,IFN [6]: 10 units/mL

# Reference: ChEMBL document CHEMBL1123103, “Pyrimidinones. 1. 2-Amino-5-halo-6-aryl-4(3H)-pyrimidinones. Interferon-inducing antiviral agents” (1985)
